Bioassay records (PubChem BioAssay)
INS-1E rescue = INS-1E beta cell protection from cytokine death; INS-1E cytokine-induced death, ATP luminescence, 48 h; normalised: neutral wells 0, positive control 100; hit rate 0.1% among 20,000; protection from cytokine-induced ATP loss, % at 10 µM;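 active means mean replicate protection from cytokine-induced ATP loss at least 50% and at least 75% of replicates each reaching 50%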
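Test system: INS-1E rat cells | Quantity: 8000 cells per well | Medium: Phenol-red-free RPMI with 5% fetal bovine serum | Reagent: Cytokine cocktail of IFN-γ, TNF-α and IL-1β | Doses: One compound concentration, pin transfer | Timing: 48 h co-treatment, 10 min post-lysis read | Technique: Luminescent ATP assay (CellTiter-Glo)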
A1 apoptosis 2 = blocks A1, raising caspase activity; MEF A1-2A-BIM cells, caspase-Glo luminescence, 3 h; percent of clofoctol response, DMSO zero; caspase activation, % (test concentration not listed); 24,000 tested, under 10 active; in the data active means caspase activation above about 5.9%
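Test system – A1-2A-BIM-expressing MEF cells · Input – 2500 cells/well · Medium – RPMI-1640 growth medium with 10% FBS · Compound dosing – 50 nL pinned compound · Timing – 3 h compound exposure at 37 °C · Technique – Caspase-Glo luminescence (DEVD substrate) · Evaluation – Caspase-3/7 activity from luminescence increase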
T cruzi HTS = inhibitors of intracellular Trypanosoma cruzi; intracellular Trypanosoma cruzi in host cells, plate reader; activity score (inhibition), % at 5.01 µM; hit rate 4.9% among 22,000; AID 651903; in the data active means activity score above about 55%;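 further: parasites and compound incubated about four days before reading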
Each line names hits and unclear results; the compound was inactive in the other large screens. Only a selection was taken, and hits are over-represented in it overall.

C[C@H]1CN([C@@H](C)CO)C(=O)c2cc(NC(=O)CCN3CCOCC3)ccc2O[C@H]1CN(C)CC1CC1	none
C[C@H](CO)N1C[C@H](C)[C@H](CN(C)Cc2ccc(C(=O)Nc3ccccc3N)cc2)Oc2c(NC(=O)Nc3ccc(F)cc3)cccc2C1=O	none
C[C@H]1CN([C@@H](C)CO)C(=O)Cc2cc(NC(=O)Nc3ccc(C(F)(F)F)cc3)ccc2O[C@H]1CN(C)Cc1ccc2c(c1)OCO2	T cruzi HTS 59.7 (no result: A1 apoptosis 2)
C[C@@H]1CN([C@H](C)CO)C(=O)Cc2cc(N(C)C)ccc2O[C@H]1CN(C)S(=O)(=O)c1cccs1	none
Cc1noc(C)c1NC(=O)N(C)C[C@@H]1Oc2c(NS(=O)(=O)c3c(C)noc3C)cccc2C(=O)N([C@H](C)CO)C[C@@H]1C	none
C[C@H](CO)N1C[C@H](C)[C@@H](CN(C)Cc2ccc(C(F)(F)F)cc2)Oc2ccc(NC(=O)Nc3ccccc3)cc2CC1=O	none (no result: INS-1E rescue, T cruzi HTS)
C[C@H]1CN([C@@H](C)CO)C(=O)Cc2cc(NC(=O)Nc3ccc(F)cc3)ccc2O[C@@H]1CN(C)Cc1ccc(C(F)(F)F)cc1	T cruzi HTS 84
Cc1ccc(S(=O)(=O)N(C)C[C@H]2Oc3ccc(NS(=O)(=O)c4ccc(Cl)cc4)cc3CC(=O)N([C@H](C)CO)C[C@H]2C)cc1	T cruzi HTS 78
C[C@@H]1CN([C@H](C)CO)C(=O)c2cccc(NC(=O)c3ccncc3)c2O[C@H]1CN(C)CC1CCCCC1	T cruzi HTS 84
C[C@H]1CN([C@@H](C)CO)C(=O)c2cccc(NC(=O)Nc3cccc4ccccc34)c2O[C@@H]1CN(C)S(=O)(=O)c1ccc(Cl)cc1	none
C[C@@H]1CCCCO[C@@H](CN(C)C(=O)Nc2ccc(C(F)(F)F)cc2)[C@@H](C)CN([C@H](C)CO)C(=O)c2cc(NS(=O)(=O)c3ccc(F)cc3)ccc2O1	T cruzi HTS 71.1
COc1ccc(/C=N/NC(=O)c2ccccc2O)c(OC)c1	none
CNC[C@H]1Oc2ccc(NS(=O)(=O)c3ccc(Cl)cc3)cc2CC(=O)N([C@H](C)CO)C[C@H]1C	none
C[C@H]1CN([C@@H](C)CO)C(=O)c2cccc(NC(=O)Nc3ccc(C(F)(F)F)cc3)c2O[C@H]1CN(C)Cc1ccc2c(c1)OCO2	T cruzi HTS 85.4 (no result: A1 apoptosis 2)
C[C@H](CO)N1C[C@H](C)[C@H](CN(C)C(=O)NC2CCCC2)Oc2ncc(-c3cc4ccccc4o3)cc2C1=O	none (no result: INS-1E rescue)
Cc1ccccc1/C=N/NC(=O)CCCCCC(=O)NO	none (no result: INS-1E rescue, T cruzi HTS)
O=C(NCc1nc2ccccc2[nH]1)C1=C[C@H](c2csc3ccccc23)C[C@H](OCCCCO)O1	none (no result: INS-1E rescue, T cruzi HTS)
C[C@H]1CN([C@@H](C)CO)C(=O)c2cccc(NC(=O)c3ccncc3)c2O[C@@H]1CN(C)C(=O)Nc1cccc2ccccc12	none
C[C@@H]1CN([C@@H](C)CO)C(=O)c2cccc(NC(=O)Nc3ccc(C(F)(F)F)cc3)c2O[C@H]1CN(C)S(=O)(=O)c1ccc(F)cc1	none
O=C(CCCCCCC(=O)Nc1ccccc1O)N/N=C/[C@H](O)[C@@H](O)[C@H](O)CO	none (no result: A1 apoptosis 2)
C[C@@H]1CN([C@@H](C)CO)C(=O)CCCn2nncc2CO[C@H]1CN(C)C(=O)Nc1cccc(F)c1	none (no result: INS-1E rescue, A1 apoptosis 2)
C[C@@H]1CN([C@@H](C)CO)C(=O)c2cccc(NC(=O)Nc3ccc(C(F)(F)F)cc3)c2O[C@@H]1CN(C)Cc1ccc(C(F)(F)F)cc1	T cruzi HTS 80.6 (no result: A1 apoptosis 2)
C[C@H](CO)N1C[C@H](C)[C@@H](CN(C)Cc2ccc(Cl)c(Cl)c2)Oc2ccc(NC(=O)Nc3ccc(F)cc3)cc2CC1=O	none (no result: INS-1E rescue, T cruzi HTS)
COc1ccc(S(=O)(=O)Nc2ccc3c(c2)CC(=O)N([C@H](C)CO)C[C@@H](C)[C@@H](CN(C)S(=O)(=O)c2ccc(OC)cc2)O3)cc1	T cruzi HTS 67.0
COc1ccc(NC(=O)Nc2ccc3c(c2)C(=O)N([C@H](C)CO)C[C@@H](C)[C@@H](CN(C)Cc2ccc(-c4ccccc4)cc2)O3)cc1	none (no result: A1 apoptosis 2)
COc1ccc(S(=O)(=O)N(C)C[C@H]2Oc3ccc(NS(=O)(=O)c4ccc(Cl)cc4)cc3CC(=O)N([C@H](C)CO)C[C@@H]2C)cc1	none (no result: INS-1E rescue, T cruzi HTS)
C[C@H]1CN([C@@H](C)CO)C(=O)c2cccc(NC(=O)c3ccc(-c4nccs4)cc3)c2O[C@@H]1CN(C)Cc1ccc(Oc2ccccc2)cc1	none
Cc1noc(C)c1S(=O)(=O)Nc1ccc2c(c1)C(=O)N([C@@H](C)CO)C[C@H](C)[C@@H](CN(C)Cc1ccc(C(F)(F)F)cc1)O2	T cruzi HTS 64.8 (no result: A1 apoptosis 2)
C[C@H]1CN([C@@H](C)CO)C(=O)c2cccc(NC(=O)c3ccncc3)c2O[C@H]1CN(C)C(=O)Nc1cccc2ccccc12	T cruzi HTS 75
C[C@@H]1CCCCO[C@H](CN(C)Cc2ccc(C(F)(F)F)cc2)[C@@H](C)CN([C@H](C)CO)C(=O)c2cc(NC(=O)Nc3ccccc3)ccc2O1	T cruzi HTS 67.5
C[C@H]1CN([C@@H](C)CO)C(=O)c2cc(NS(=O)(=O)c3cn(C)cn3)ccc2O[C@@H]1CN(C)S(=O)(=O)c1cn(C)cn1	none
C[C@@H]1CN([C@H](C)CO)C(=O)Cc2cc(NS(=O)(=O)c3cccs3)ccc2O[C@@H]1CN(C)S(=O)(=O)c1ccc(F)cc1	T cruzi HTS 60 (no result: A1 apoptosis 2)
C[C@@H]1CN([C@@H](C)CO)C(=O)c2cc(NC(=O)NC3CCCCC3)ccc2O[C@@H]1CN(C)S(=O)(=O)c1cccs1	none (no result: INS-1E rescue)
C[C@H]1CN([C@@H](C)CO)C(=O)Cc2cc(NS(=O)(=O)c3cccs3)ccc2O[C@@H]1CN(C)S(=O)(=O)c1ccc(F)cc1	none (no result: A1 apoptosis 2)
C[C@H]1CN([C@@H](C)CO)C(=O)Cc2cc(NS(=O)(=O)c3ccccc3)ccc2O[C@@H]1CN(C)Cc1ccc(C(F)(F)F)cc1	T cruzi HTS 67 (no result: A1 apoptosis 2)
Cc1noc(C)c1NC(=O)Nc1ccc2c(c1)C(=O)N([C@H](C)CO)C[C@@H](C)[C@@H](CN(C)S(=O)(=O)c1ccc(Cl)cc1)O2	none (no result: A1 apoptosis 2)
O=C(CCCCC(=O)N/N=C\c1ccc2c(c1)Cc1ccccc1-2)NO	INS-1E rescue 94.2 (no result: A1 apoptosis 2)
C[C@@H]1CN([C@H](C)CO)C(=O)Cc2cc(NC(=O)CCCCCC(=O)Nc3ccccc3N)ccc2O[C@@H]1CN(C)Cc1ccc(Cl)c(Cl)c1	T cruzi HTS 66.1 (no result: A1 apoptosis 2)
C[C@H](CO)N1C[C@H](C)[C@@H](CN(C)CC2CCCCC2)Oc2c(NS(=O)(=O)c3cn(C)cn3)cccc2C1=O	none (no result: A1 apoptosis 2)
C[C@@H]1CN([C@H](C)CO)C(=O)c2cccc(NC(=O)Nc3ccc(C(F)(F)F)cc3)c2O[C@@H]1CN(C)Cc1ccc(C(F)(F)F)cc1	T cruzi HTS 88.6
C[C@H](CO)N1C[C@H](C)[C@H](CN(C)C(=O)Nc2cccc3ccccc23)Oc2ccc(NS(=O)(=O)c3cn(C)cn3)cc2C1=O	none (no result: INS-1E rescue)
